The values that follow come from PMC10043961 (Biomedicine & Pharmacotherapy, 2023).

The test system of data set [1] is SARS-CoV-2 (USA-WA1/2020). The format is cell-based.
Data set [2] concerns Vero E6 cells. The following applies: for Drug-induced toxicity, LDH release (in words): Vero E6, 24 h; for Effect on cellular ATP levels (in words): Vero E6, Cell Titer Glo. (In general: LDH leaks from cells whose membrane has failed.)
For data set [3], the system named is SARS-CoV-2 (USA-WA1/2020). The data set is described as follows: microbe, parasite or virus in culture. It is filed as cell-based. The following applies: for EC50: Severe acute respiratory syndrome coronavirus 2, Huh7.5, read-out: EC50(µM) (R^2); for IC50: Severe acute respiratory syndrome coronavirus 2, Huh7.5, read-out: IC50, inhibitory viral replication concentration at 50%.

The conditions of data set [4]: cited from earlier work.
The target in data set [5] is T1, SARS-CoV-2 Mpro (Severe acute respiratory syndrome coronavirus 2, UniProt P0DTD1). Description: biochemical. The following applies: for IC50: IC50 against Mpro activity.
A short description of data set [6]: in vitro. To be noted: human.
A short description of data set [7]: Mouse pharmacokinetics: plasma and epithelial lining fluid. The format is in vivo, mice. Summed up:
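Female 6-week-old CD1 mice were dosed PO once daily for 7 days. […] Plasma and BAL were assayed by LC-MS/MS against spiked standard curves. ELF levels came from urea normalization (VELF = VBAL × UreaBAL/Ureaplasma). Free drug was calculated as total × fraction unbound from rapid equilibrium dialysis.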

Data set [8] concerns SARS-CoV-2. It is filed as cell-based.
For data set [9], the system named is purine synthesis pathway in Vero E6 cells. Description: Metabolomic analysis of Vero E6 cells, purine synthesis pathway. It is filed as cell-based. The following applies: Vero E6, 1 and 5 µM. Summed up: (§1)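 Vero E6 cells at 80% confluence were treated for 24 h with test compound (1, 5 or 10 µM) in regular culture medium, with DMSO as vehicle. Cells were washed with ice-cold PBS and scraped into ice-cold 80% methanol for LC-MS metabolomics. Metabolites were matched to an in-house database (10 ppm mass, 0.5 min retention time tolerance), and peak integration was manually curated.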

For data set [10], the system named is SARS-CoV-2 double-stranded RNA. It is filed as cell-based.
For data set [11], the system named is SARS-CoV-2 viral clearance. The following applies: patients hospitalized with COVID-19 ref 62; cited from earlier work.
The subject of data set [12] is SARS-CoV-2 double-stranded RNA. The format is cell-based. The source holds these as a separate data set.
Data set [13] deals with SARS-CoV-2. Description: microbe, parasite or virus in culture. To be noted: Severe acute respiratory syndrome coronavirus 2, Vero. The format is cell-based.
Data set [14] deals with Vero E6 cells. The following applies: Vero E6, 1–10 µM, 24 h.
The test system of data set [15] is pyrimidine synthesis (DHODH) in Vero E6 cells. Description: Metabolomic analysis of Vero E6 cells, de novo pyrimidine synthesis. The following applies: 24 h; for Pyrimidine synthesis, UMP levels (in words): Vero E6, 10 µM. The format is cell-based. Summed up:
as §1

Data set [16] deals with ecto-5′-nucleotidase (NT5E) or (CD73). Description: Western blot of NT5E. It is filed as cell-based. Put shortly: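 Vehicle- and test compound-treated cells were lysed in RIPA buffer with protease inhibitors, and protein was measured by BCA in triplicate. Lysates were separated by SDS-PAGE and transferred to nitrocellulose. Membranes were blocked in 5% skim milk/TBS and probed with anti-NT5E/CD73 primary antibody.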

For data set [17] the following is noted: data from DrugBank ref 49; cited from earlier work.
The target in data set [18] is T1, SARS-CoV-2 Mpro. It is filed as binding.
Setting [19] is: mice, 10 mg/kg PO daily for 7 days, 10 mg/kg.
Where [20] appears, read: read-out: Inhibition of Mpro activity.

Each structure is given as a SMILES string. Several values for one entry are separate records, joined by “and”; a condition that tells them apart may be missing. Equal values may be shown once. Entries after “also recorded” stand apart in the source; their conditions may differ. Read-outs that look alike come from different tables or passages of the source. Where only a bound is given, the exact number is not on record here.

`C=C[C@H]1C[N@@]2CC[C@H]1C[C@@H]2[C@@H](O)c1ccnc2ccc(OC)cc12` [Quinidine]: the “Antiviral effect on SARS-CoV-2 replication (in words)” value (shortened to “Antiviral effect”) in data set [1] was “modest dose-dependent antiviral effects”. Further, in data set [2], the “Drug-induced toxicity, LDH release (in words)” value (“Drug-induced toxicity” below) is given as “minimal impact” and the “Effect on cellular ATP levels (in words)” value is listed as “minimal impact”.
Consider `COC(=O)Nc1nc2ccc(C(=O)c3ccccc3)cc2[nH]1` [Mebendazole], for which the “Antiviral effect” value in data set [1] is given as “dose-dependent inhibition”. For the same compound, the “Drug-induced toxicity” value in [2] is listed as “absence of overt toxicity”. Moreover, the “Antiviral activity in Huh7.5 cells (in words)” value in [3] is reported as “lacks strong inhibitory activity; also recorded: less effective”. The “peak plasma levels of patients” value in data set [4] (patients receiving 10 mg/kg every 6 h (total 40 mg/kg/day) ref 60) was 0.3 to 1.69 µM. Further, in [5], the “Inhibition of Mpro activity (in words)” value is “significant inhibition”; the IC50 was 19 µM and 19.9 µM. This compound also gave a CC50 in data set [6] of more than 100 µM. In addition, the “time of maximum total plasma concentration after the last dose” value in data set [7] (mice, 10 mg/kg PO daily for 7 days) is not above 90 min. In data set [7] (setting [19]), the “maximum total plasma concentration” value is 697.67 ng/mL and 2.36 µM; the “peak free drug level in ELF” value was ~550 ng/mL and ~1.8 µM.
As for `COc1cccc(-c2ccc(NC(=O)C3=C(C(=O)O)CCC3)c(F)c2)c1` [vidofludimus], in [8], the “Viral replication in the presence of uridine (in words)” value is “inhibitory activity was reversed with addition of uridine; also recorded: activity changed based on the uridine addition”.
As to `O=C1C(O)=C([C@H]2CC[C@H](c3ccc(Cl)cc3)CC2)C(=O)c2ccccc21` [Atovaquone], the “Free guanosine, inosine and adenosine levels (in words)” value was “downregulation of adenosine, guanosine, and inosine levels” in [9]; “significant depletion” in data set [9] (listed as atovaquone). Also, the “Antiviral effect” value in data set [1] was “dose-dependent inhibition”. Moreover, the “dsRNA staining compared to DMSO-treated control cells” value in data set [10] and in data set [12] was “striking reduction in dsRNA staining” each time. Moreover, the “Drug-induced toxicity” value in [2] is given as “did not elicit substantial LDH release”. Besides, in [3], the EC50 was determined as 6.2 µM. The IC50 in data set [3] was 6.8 µM; in [13], 0.02 µM. The “primary endpoint: effect on SARS-CoV-2 viral clearance compared with placebo” value in data set [11] is “did not meet the primary endpoint”. Also, in [4], the serum levels is more than 40 µM. Further, the inhibition at 50 µM in data set [5] (read-out: Inhibitory effect on Mpro activity) was approximately 35%. Moreover, the “Phospholipidosis, NBD-PE (in words)” value in data set [14] is “did not show phospholipidosis”. Further, in data set [8], the “Viral replication in the presence of uridine (in words)” value was “significant inhibition for viral replication regardless the uridine concentration”. The CC50 in data set [6] was more than 100 µM. Moreover, the “Pyrimidine synthesis, UMP levels versus orotate and dihydroorotate (in words)” value in [15] (Vero E6, 1 µM and 5 µM) is listed as “does not inhibit pyrimidine synthesis”. In addition, the results for the “Pyrimidine synthesis, UMP levels (in words)” value in [15] and in data set [15] (listed as atovaquone) were “significant depletion in UMP levels” and “significant inhibition in pyrimidine synthesis”, respectively. The “Cmax in mice compared to BID dosing in HIV infected volunteers” value in [7] (mice 20 mg/kg PO daily for 7 days versus human values of ref 57) was 2–5 fold. Moreover, in data set [7] (mice, 20 mg/kg PO daily for 7 days), the “peak total plasma concentration” value is listed as 100 µg/mL. The “peak free epithelial lining fluid (ELF) concentration” value in data set [7] (mice, 20 mg/kg PO daily for 7 days, urea normalized, 20 mg/kg) was 70 nM. In data set [7] (mice, 20 mg/kg PO daily for 7 days, 20 mg/kg), the “peak free plasma level” value is on record as approximately 44 nM. Moreover, the half-life in data set [7] (mouse, in vivo) was in the range of 18 to 38 h. In addition, in data set [16] (5 µM), the “NT5E protein expression, quantification (in words)” value is on record as “significant decrease”. Also, the “NT5E expression (in words)” value in data set [16] (atovaquone treated cells) is recorded as “significantly downregulated”. Also, the Protein bound in data set [17] is listed as more than 99.9%.
Take `C[C@@H]1O[C@@H](O[C@H]2C[C@@H](O)[C@]3(CO)[C@H]4[C@H](O)C[C@]5(C)[C@@H](C6=CC(=O)OC6)CC[C@]5(O)[C@@H]4CC[C@]3(O)C2)[C@H](O)[C@H](O)[C@H]1O` [Ouabain]: in data set [1], the “Antiviral effect” value was “dose-dependent inhibition” and the “IC50 against SARS-CoV-2 (in words)” value is reported as “low nanomolar range”. In data set [2], the “Drug-induced toxicity” value was “absence of overt toxicity”. Moreover, in [3], the EC50 stood at 0.07 µM and the IC50 worked out at 0.075 µM. For the same compound, in [6], the CC50 is more than 100 µM.
For `COc1ccccc1Oc1c(NS(=O)(=O)c2ccc(C(C)(C)C)cc2)nc(-c2ncccn2)nc1OCCO` [Bosentan], the “Antiviral effect” value in data set [1] is on record as “modest dose-dependent antiviral effects”. For the same compound, in data set [2], the “Drug-induced toxicity” value is listed as “minimal impact” and the “Effect on cellular ATP levels (in words)” value is “minimal impact”.
`CCN(CC)C(=O)/C(C#N)=C/c1cc(O)c(O)c([N+](=O)[O-])c1` [Entacapone]: the “Antiviral effect” value in [1] was “did not elicit a reproducible antiviral effect”. Further, the Mpro covalently modified in [18] is listed as 15–20%. For the same compound, in data set [5], the “Inhibition of Mpro activity (in words)” value is given as “significant inhibition”; the IC50 was 9 µM and 9.04 µM. The inhibition at 50 µM in data set [5] (setting [20]) is 50%.
As for `O=C1c2c(O)ccc(O)c2C(=O)c2c(NCCNCCO)ccc(NCCNCCO)c21` [Mitoxantrone], the “Antiviral effect” value in [1] is reported as “dose-dependent inhibition”. In data set [2], the “Drug-induced toxicity” value was “did not elicit substantial LDH release”.
On to `COc1cccc2c1C(=O)c1c(O)c3c(c(O)c1C2=O)C[C@@](O)(C(C)=O)C[C@@H]3O[C@H]1C[C@H](N)[C@H](O)[C@H](C)O1` [Daunorubicin], for which the “Antiviral effect” value in data set [1] was “dose-dependent inhibition”. For the same compound, the “Drug-induced toxicity” value in data set [2] is listed as “toxic to cells at high doses”.
As for `CCCCc1oc2ccc(NS(C)(=O)=O)cc2c1C(=O)c1ccc(OCCCN(CCCC)CCCC)cc1` [Dronedarone], the “Antiviral effect” value in data set [1] is reported as “dose-dependent inhibition”. For the same compound, the “Drug-induced toxicity” value in data set [2] was “particularly toxic at IC50 concentrations”. In addition, in [3], the EC50 turned out to be 0.38 µM and the IC50 amounted to 0.38 µM. In addition, in data set [5], the “Inhibition of Mpro activity (in words)” value is “significant inhibition” and the IC50 was found to be 18 µM. The inhibition at 50 µM in data set [5] (setting [20]) amounted to 50%. In [6], this compound came in with a CC50 of 20.2 µM.

For orientation: EC50 means the concentration that produces a half-maximal response. For orientation: half-life means how long it takes for the measured level to halve. Low readings indicate rapid decline, high ones slow decline.
